Source: ChEMBL document CHEMBL1124042, “Synthesis and potential antipsychotic activity of 1H-imidazo[1,2-c]pyrazolo[3,4-e]pyrimidines” (J Med Chem, 1988)

Key:
Mus musculus [1] = assay: Inhibition of locomotor activity in mouse after intraperitoneal administration; format: functional
Mus musculus [2] = assay: Inhibition of induction of ataxia in mouse after intraperitoneal administration; format: functional; conditions: ip
Rattus norvegicus [3] = assay: Inhibition of shelf-jump avoidance in rats after peroral administration.; format: functional
Procedure, shortened: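 One-way shelf-jump conditioned avoidance responding in rats. ED50 determined from at least three doses (N = 9).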

Rattus norvegicus [4] = assay: Inhibition of Sidman avoidance in rats after peroral administration; format: functional; conditions: po
Procedure, shortened: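 Continuous (Sidman) avoidance responding in rats with oral dosing. At least three doses per drug, four animals per dose. ED50 reported ± SEM.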

[5] = target: Beta-1 adrenergic receptor (Rattus norvegicus, UniProt P18090); assay: Displacement of [3H]DHA (Dihydroalprenolol) from beta-1 adrenergic receptor in rat brain; format: tissue-based
Chain of Beta-1 adrenergic receptor (P18090 whole entry): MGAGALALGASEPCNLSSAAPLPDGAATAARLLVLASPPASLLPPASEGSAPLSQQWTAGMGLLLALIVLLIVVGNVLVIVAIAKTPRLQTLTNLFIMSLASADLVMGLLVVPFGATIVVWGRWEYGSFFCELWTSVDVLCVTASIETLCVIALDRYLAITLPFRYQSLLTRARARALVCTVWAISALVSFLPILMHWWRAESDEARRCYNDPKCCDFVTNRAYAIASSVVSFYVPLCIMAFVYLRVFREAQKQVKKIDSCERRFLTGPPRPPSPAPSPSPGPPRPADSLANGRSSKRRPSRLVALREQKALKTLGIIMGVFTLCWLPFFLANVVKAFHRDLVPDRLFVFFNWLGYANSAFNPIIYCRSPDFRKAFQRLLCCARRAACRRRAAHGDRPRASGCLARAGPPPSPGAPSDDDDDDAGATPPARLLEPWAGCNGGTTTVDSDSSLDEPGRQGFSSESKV
Procedure, shortened: (§1)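 Rat brain radioligand displacement binding. IC50 values (μM) were derived by nonlinear regression from four or five concentrations of compound.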

[6] = Displacement of [3H]CHA (N6-Cyclohexyl adenosine) from rat brain adenosine A1 receptor
Monkey = assay: Inhibition of Sidman avoidance in squirrel monkeys after the compound administered perorally; format: functional; conditions: in Saimiri, po
Procedure, shortened: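 Oral dosing in squirrel monkeys trained on continuous (Sidman) avoidance responding. ED50 reported ± SEM.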

[7] = target: Beta-2 adrenergic receptor (Rattus norvegicus, UniProt P10608); assay: Displacement of [3H]DHA (Dihydroalprenolol) from beta-2 adrenergic receptor in rat brain; format: tissue-based; procedure, shortened: as §1
Chain of Beta-2 adrenergic receptor (P10608 whole entry): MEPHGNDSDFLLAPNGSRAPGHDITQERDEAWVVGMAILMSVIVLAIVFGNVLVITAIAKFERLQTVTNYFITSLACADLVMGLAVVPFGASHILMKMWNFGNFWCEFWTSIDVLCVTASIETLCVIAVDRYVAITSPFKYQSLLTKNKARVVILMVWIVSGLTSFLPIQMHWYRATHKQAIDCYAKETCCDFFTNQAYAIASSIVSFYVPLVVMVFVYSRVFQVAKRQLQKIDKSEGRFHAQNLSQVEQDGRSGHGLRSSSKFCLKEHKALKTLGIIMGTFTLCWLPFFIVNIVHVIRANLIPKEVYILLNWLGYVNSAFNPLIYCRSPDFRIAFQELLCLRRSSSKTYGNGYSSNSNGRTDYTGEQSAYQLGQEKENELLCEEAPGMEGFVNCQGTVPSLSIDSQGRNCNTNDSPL

[8] = target: Serotonin 1 (5-HT1) receptor (Rattus norvegicus, UniProt P28564+P30940+P19327+P28565); assay: Displacement of [3H]-5-HT from serotonin-1 neurotransmitter receptor in rat brain; format: tissue-based; procedure, shortened: as §1
Adenosine receptor A1 = target: T1, Adenosine receptor A1 (Rattus norvegicus, UniProt P25099); assay: Displacement of [3H]-CHA (N6-Cyclohexyl adenosine) from adenosine A1 receptor in rat brain; format: tissue-based; procedure, shortened: as §1
T1 sequence (P25099 whole entry): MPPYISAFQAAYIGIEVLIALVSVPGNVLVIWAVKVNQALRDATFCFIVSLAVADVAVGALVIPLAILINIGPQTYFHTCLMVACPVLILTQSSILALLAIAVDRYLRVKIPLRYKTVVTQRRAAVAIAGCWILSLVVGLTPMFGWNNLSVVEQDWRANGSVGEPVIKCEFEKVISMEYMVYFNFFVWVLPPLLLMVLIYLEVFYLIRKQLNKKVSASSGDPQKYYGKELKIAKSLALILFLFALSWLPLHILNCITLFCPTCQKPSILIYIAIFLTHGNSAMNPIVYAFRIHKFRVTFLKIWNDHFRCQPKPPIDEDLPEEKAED

[9] = Mus musculus, ip, read-out: ED50
[10] = Rattus norvegicus, po, read-out: ED50

Row | SMILES | ED50 (Mus musculus [1]; [9]) [mg/kg] | ED50 (Mus musculus [2]) [mg/kg] | ED50 (Rattus norvegicus [3]; [10]) [mg/kg] | further results
1 | CCOC(=O)CC1=Nc2c(C)nn(C)c2C2=NC(C)CN12 (configuration not stated) | > 100 | > 100 | > 100 | 
2 | CCC1=Nc2c(C)nn(C)c2C2=NCC(C)N12 (configuration not stated) | 28.3 | > 100 |  | 
3 | CCn1nc(C)c2c1C1=NCCN1C(C)=N2 | 22.7 | > 100 |  | ED50 (Rattus norvegicus [4]): 15.3 mg/kg
4 | Cc1nc2c3c(nc(C)n2c1C)c(C)nn3C | 39.7 | > 100 | 10 | 
5 | CC1=Nc2c(C)nn(C)c2C2=NC(C)CN12 (configuration not stated) | 32.1 | > 100 |  | 
6 | CCC1=Nc2c(C)nn(C)c2C2=NC(CC)CN12 (configuration not stated) | 21.7 | > 100 | 32 | 
7 | CCc1nc2c(C)nn(C)c2c2nc(C)cn12 | 36.8 | > 100 |  | ED50 (Rattus norvegicus [4]): 11.4 mg/kg
8 | CCc1nc2c(C)nn(C)c2c2ncc(C)n12 | 35.5 | > 100 | 11 | 
9 | Cc1nn(C)c2c1N=CN1CCN=C21 | 39.3 | > 100 |  | 
10 | CCC1=Nc2c(C)nn(C)c2C2=NC(C)CN12 (configuration not stated) | 21.6 | > 100 |  | ED50 (Rattus norvegicus [4]): 15.7 mg/kg
11 | CC[C@@H]1CN2C(C)=Nc3c(C)nn(C)c3C2=N1 | 61.1 | > 100 | 12 | 
12 | CCC1=Nc2c(C)nn(C)c2C2=NCCN12 | 22.8 | > 100 | 17 | ED50 (Rattus norvegicus [4]): 24.4 mg/kg
13 | CC1=Nc2c(C)nn(C)c2C2=N[C@@H](C(C)C)CN12 | 57.3 | > 100 |  | 
14 | CCn1nc(C)c2c1C1=NCC(c3ccccc3)N1C(C)=N2 (configuration not stated) | 75.5 | > 100 | > 100 | 
15 | Cc1nn(C)c2c1N=C(c1ccccc1)N1CC(C)N=C21 (configuration not stated) | 62.5 | > 100 | 65 | 
16 | Cc1nn(C)c2c1N=C(Cc1ccccc1)N1CC(C)N=C21 (configuration not stated) | 21.9 | > 100 | 62 | 
17 | CCCn1nc(C)c2c1C1=NC(C)CN1C(C)=N2 (configuration not stated) | 37.7 | > 100 |  | 

Row | SMILES | ED50 (Mus musculus [1]; [9]) [mg/kg] | ED50 (Mus musculus [2]) [mg/kg] | ED50 (Rattus norvegicus [3]; [10]) [mg/kg] | further results
18 | Cc1nn(C)c2c1N=CN1CC(C)N=C21 (configuration not stated) | 49.2 | > 100 |  | 
19 | CCC1=Nc2c(C)nn(CC)c2C2=NC(C)CN12 (configuration not stated) | 27.2 | > 100 |  | ED50 (Rattus norvegicus [4]): 15.8 mg/kg
20 | Cc1cn2c(CC(=O)O)nc3c(C)nn(C)c3c2n1 | > 100 | > 100 | > 100 | 
21 | CCn1nc(C)c2c1C1=NC(C)CN1C(C)=N2 (configuration not stated) | 25.7 | > 100 |  | ED50 (Rattus norvegicus [4]): 14.8 mg/kg
22 | Cc1nn(C)c2c1N=C(C1CC1)N1CC(C)N=C21 (configuration not stated) | 46.1 | > 100 | 12 | 
23 | CCc1nc2c(C)nn(C)c2c2nc(C)c(Cl)n12 | > 100 | > 100 | 100 | 
24 | CCc1nc2c(C)nn(C)c2c2nccn12 | 34.2 | > 100 | 15 | 
25 | Cc1nn(C)c2c1N=C(C(C)C)N1CC(C)N=C21 (configuration not stated) | > 100 | > 100 | 41 | 
26 | Cc1cn2c(C)nc3c(C)nn(C)c3c2n1 | 73 | > 100 | < 32 | 
27 | CCc1cn2c(CC)nc3c(C)nn(C)c3c2n1 | 20.6 | > 30 | 16 | 
28 | CC1=Nc2c(C)nn(C)c2C2=NC(C)(C)CN12 | 22.7 | > 100 |  | ED50 (Rattus norvegicus [4]): 53.7 mg/kg
29 | Cc1nn(C)c2c1nc(C)n1cc(Cc3ccccc3)nc21 | 83.3 | > 100 | 86 | 
30 | CC[C@H]1CN2C(C)=Nc3c(C)nn(C)c3C2=N1 | 42.8 | > 100 | 38 | 
31 | CC1=Nc2c(C)nn(C)c2C2=NC(C)C(C)N12 (stereo in doubt; cis) |  |  |  | ED50 (Mus musculus [1]): 37.8 mg/kg; ED50 (Rattus norvegicus [3]): 26 mg/kg
32 | CC1=Nc2c(C)nn(C)c2C2=NC(C)C(C)N12 (stereo in doubt; trans) | 69.1 | > 100 |  | 
33 | O=C(CCCN1CCC(O)(c2ccc(Cl)cc2)CC1)c1ccc(F)cc1 [HALOPERIDOL] | 0.27 | > 3 | 0.3 | ED50 (Rattus norvegicus [4]): 0.8 mg/kg
34 | CSc1ccc2c(c1)N(CCC1CCCCN1C)c1ccccc1S2 (configuration not stated) [THIORIDAZINE] | 4.4 | > 10 | 5.8 | IC50 [5]: > 10 µM; IC50 [6]: > 10 µM; ED50 (Monkey): 3.9 mg/kg; IC50 [7]: > 10 µM; IC50 [8]: 8.7 µM; IC50 (Adenosine receptor A1): > 10 µM
